A selection: hits, their analogues and other compounds. The true share with any hit is near 0.81%.
Pf gametocyte: P. falciparum stage V gametocyte viability inhibition | 0.065% of 150,000 active | inhibition, % at 10.9 µM | P. falciparum stage V gametocytes, ATP luminescence, 24 h | AID 743093;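 active means inhibition above the mean plus 3 SD of compounds within the control limits, set per campaign, cut at about 38% in these data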
Rad51 HR inh: blocks human Rad51 in homologous recombination; Q06609; hRad51 DNA strand exchange, fluorescence dequenching; inhibition, % at 10 µM; 0.085% of 200,000 active;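 active means inhibition above 40% at the single screening dose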
Target sequence (Q06609 whole entry, looked up): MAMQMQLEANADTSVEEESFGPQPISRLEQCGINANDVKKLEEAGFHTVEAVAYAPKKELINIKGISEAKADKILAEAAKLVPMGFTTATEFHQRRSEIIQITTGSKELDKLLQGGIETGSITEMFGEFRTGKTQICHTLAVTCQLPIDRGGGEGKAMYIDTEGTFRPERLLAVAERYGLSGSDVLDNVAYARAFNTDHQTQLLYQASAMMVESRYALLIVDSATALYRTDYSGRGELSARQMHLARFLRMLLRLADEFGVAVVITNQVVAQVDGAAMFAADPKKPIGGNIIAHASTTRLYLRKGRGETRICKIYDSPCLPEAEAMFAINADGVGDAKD
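material = hRad51 filaments on single-stranded DNA | reagent = Donor/quencher-labelled 47-bp dsDNA substrate | compound = 10 µM final, single point | schedule = strand-exchange reaction 15 min at room temperature | measured by = fluorescein emission 520 nm, excitation 485 nm | read-out basis = % inhibition versus plate control and blank means | benchmarks = plate controls and plate blanks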
m-calpain inh: calpain II (pig) inhibition; AID 1236; purified calpain II, fluorogenic peptide substrate, 30 min; inhibition, % at 16 µM; 0.37% of 220,000 active;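 active means inhibition above about 50%, limit read from the data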
PKD1 inh: inhibitors of human PKD1 kinase; Q15139; inhibition, % (no concentration beside the values); 0.056% of 200,000 active; PKD1 kinase fluorescence polarization assay; in the data active means inhibition above about 50%
DTT redox prof: compounds producing H2O2 with reducing agent – biochemical, NIH compound library profiling, artefact control for MLSCN library redox annotation, primary screen; 0.03% of 200,000 active; DTT-dependent redox cycling H2O2, phenol red/HRP absorbance; 100% = 100 µM peroxide control, 0% = buffer; activation, % at 10 µM;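 active means activation of at least 50% relative to the plate's high and low controls in the primary single-dose screen; inactive means activation below 50%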;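 further: compound incubated with DTT at 0.8 mM final as the reducing agent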
HMGR II inh: inhibitors of class II HMG-CoA reductase from Enterococcus faecalis. purified E. faecalis HMGR, NADPH absorbance 340 nm kinetic. inhibition, % at 10 µM. 0.41% of 190,000 active. AID 1066;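 active means inhibition above a set limit, the median over all tested compounds plus 3 SD, cut at about 9.5% in these data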;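 further: enzyme runs in reverse so mevalonate oxidation gives rising NADPH absorbance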
FP interf 140K: FP interference, PKD inhibitor counter-screen. shares compounds with PKD1 inh. PKD1 FP assay interference counter-screen, fluorescence polarization. inhibition, % at 10 µM. 85 tested, under 10 active; call rule not given here
Redox H2O2 DR: confirmation of DTT-dependent redox cycling H2O2 generators. EC50, µM. shares compounds with DTT redox prof. 40% of 60 active. phenol red-HRP absorbance;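 active means EC50 under a set limit for hydrogen peroxide production with the reducing agent DTT present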
Each line names hits and unclear results; the compound was inactive in the other large screens (follow-up assays come after a bar, where shown).

CCCCN1C(=O)N(C)C2NC(=S)NC21 (stereo unspecified)	none (no result: PKD1 inh, DTT redox prof, HMGR II inh)
Cc1ccc(C(=O)Cn2c(NCCO)nc3ccccc32)cc1	PKD1 inh 53 | FP interf 140K inactive
O=C(CCN1C(=O)/C(=C\c2cccs2)SC1=S)NC1=NCCS1	none
Cc1[nH]nc2c1-c1nc3ccccc3nc1C(C)(C)C2	PKD1 inh 58 (no result: Pf gametocyte) | FP interf 140K inactive
CC(C)(C)[C@H]1COC(=O)CCC/C=C/C[C@H](CC(=O)N(CCO)Cc2ccccc2)C(=O)N1	none (no result: Rad51 HR inh, m-calpain inh, PKD1 inh, DTT redox prof, HMGR II inh)
CC1CCN(C(=O)C2c3ccccc3C(=O)N3CCc4ccccc4C23)CC1 (stereo unspecified)	none (no result: Pf gametocyte)
CC(=O)Oc1cc(OC(C)=O)c2c(C)cc(=O)oc2c1	PKD1 inh 54 | FP interf 140K inactive
CN1CCN(c2ccccc2NC(=O)c2ccc(-c3cccc([N+](=O)[O-])c3)o2)CC1	PKD1 inh 52 (no result: Rad51 HR inh) | FP interf 140K inactive
CN(C)c1ccc(/C=C2\SC(=S)N(Nc3ncc(C(F)(F)F)cc3Cl)C2=O)cc1	PKD1 inh 69 | FP interf 140K inactive
O=C1OCc2ccc(NC(=O)C3CC3)cc21	none (no result: Rad51 HR inh)
CCCC(C(=O)NC(C)(C)C)N(Cc1ccc(F)cc1)C(=O)c1snc(C(N)=O)c1N (stereo unspecified)	none (no result: Rad51 HR inh, m-calpain inh, PKD1 inh, DTT redox prof, HMGR II inh)
Cc1c(C(=O)NCc2cccnc2)sc2nc(-c3ccc(F)cc3)cn12	m-calpain inh 78, PKD1 inh 54 (no result: Pf gametocyte) | FP interf 140K inactive
Cc1ccc(NC(=O)CNc2ccc(Cl)cc2F)cc1	PKD1 inh 86 | FP interf 140K inactive
O=C(NCc1ccc(OC(F)(F)F)cc1)c1cccc2c1C(=O)c1ccc(N3CCCCC3)cc1S2(=O)=O	none (no result: Rad51 HR inh, m-calpain inh, PKD1 inh, DTT redox prof, HMGR II inh)
CC12CCC(C)(c3nc4ccccc4nc31)C2(C)C	none
CCc1nc(N2CCN(C(=S)NCCCOC)CC2)c2c3c(sc2n1)CCCC3	none (no result: Rad51 HR inh, m-calpain inh, PKD1 inh, DTT redox prof, HMGR II inh)
O=S(=O)(c1ccc2c(c1)OCCO2)N1CCN(Cc2ccc3c(c2)OCO3)CC1	none
CCC1=NNc2cccc3c(OC)ccc1c23	PKD1 inh 99 (no result: Pf gametocyte) | FP interf 140K inactive
Cc1nn(C)c(C)c1N1C(=O)c2cccc3c(N)ccc(c23)C1=O	PKD1 inh 67 | FP interf 140K inactive
NC(=O)C1CCN(C2=C(Cl)C(=O)c3ccccc3C2=O)CC1	DTT redox prof 356 | Redox H2O2 DR inactive
Cc1ccnc(NC(c2ccccc2O)c2oc(CO)cc(=O)c2O)c1 (stereo unspecified)	none (no result: Pf gametocyte)
Cn1c(=O)oc2cc(S(=O)(=O)N3CCN(Cc4ccc5c(c4)OCO5)CC3)ccc21	PKD1 inh 80 | FP interf 140K inactive
O=C(Nc1ccc(Cl)cc1)OCc1cn(-c2ccc(Cl)cc2)nn1	PKD1 inh 108 | FP interf 140K inactive
COc1ccc(-c2cnnc(N/N=C/c3ccc(O)c(O)c3)n2)cc1	PKD1 inh 52 | FP interf 140K inactive
CCOC(=O)c1c2c(n(C)c1COC)C(=O)C(=O)c1ccc(Br)cc1-2	DTT redox prof 343 (no result: Pf gametocyte, m-calpain inh, HMGR II inh) | Redox H2O2 DR inactive
O=C(NCCOC(=O)c1ccc(C(=O)OCCNC(=O)c2cccnc2)s1)c1cccnc1	PKD1 inh 105 (no result: Pf gametocyte) | FP interf 140K inactive
CN1C(=O)c2ccccc2OC1(C)Cc1ccccc1 (stereo unspecified)	none
Nc1cc2nsnc2cc1Br	DTT redox prof 362 (no result: Pf gametocyte) | Redox H2O2 DR inactive
O=C1C=C(N(CCO)Cc2ccccc2)c2ccccc2C1=O	DTT redox prof 129 (no result: Pf gametocyte) | Redox H2O2 DR 3.1
Cc1c(Cl)cccc1S(=O)(=O)Nc1ccnn1C	none (no result: PKD1 inh, DTT redox prof, HMGR II inh)
Nn1cnnc1SCC(=O)Nc1ccc2c(c1)OCO2	none (no result: Pf gametocyte)
CC(C)CC(=O)N1CCC(N(CCc2ccccc2)Cc2ccccc2)CC1	none (no result: Rad51 HR inh, m-calpain inh, PKD1 inh, DTT redox prof, HMGR II inh)
CC(C)(C)NC(=O)C(c1cccs1)N(Cc1cccs1)C(=O)c1ccc(CN2CCOCC2)o1 (stereo unspecified)	none
CCn1c(-c2ccccc2)c[nH]c1=S	none (no result: Pf gametocyte)
Cc1cc(NCCCN)nc(-c2ccccc2O)n1	PKD1 inh 114 (no result: Pf gametocyte) | FP interf 140K inactive
COc1ccc(C(=O)COc2ccc(C)cc2NC(C)=O)cc1	none (no result: PKD1 inh, DTT redox prof, HMGR II inh)
N#Cc1c(NC(=O)c2ccccc2Cl)n(Cc2ccccc2)c2nc3ccccc3nc12	none
CCCCn1c(NS(=O)(=O)c2ccc(C)cc2)c(S(=O)(=O)c2ccccc2)c2nc3ccccc3nc21	DTT redox prof 97 | Redox H2O2 DR inactive
COc1ccccc1/C=C1\SC(=S)N(CCC(=O)NC2=NCCS2)C1=O	PKD1 inh 52 | FP interf 140K inactive
COc1ccc2c3c(cccc13)C(=O)N(O)C2=O	none
Cc1ccc(Nc2cc(C)nc(-c3ccccc3O)n2)cc1	none
O=C(O)C1CCN(c2ncccn2)CC1	PKD1 inh 90 (no result: Pf gametocyte) | FP interf 140K inactive
CSc1ccc(CN(C)C(C)C(=O)NCc2ccccc2)cc1 (stereo unspecified)	none
CS(=O)(=O)N1CCN(c2ccc(NC(=O)c3ccc(Br)o3)cc2)CC1	PKD1 inh 91 (no result: Pf gametocyte) | FP interf 140K inactive
CC(C)NC(=O)N(C)C[C@H]1Oc2ccc(NS(=O)(=O)c3ccccc3)cc2C(=O)N([C@H](C)CO)C[C@@H]1C	none (no result: Rad51 HR inh, m-calpain inh, PKD1 inh, DTT redox prof, HMGR II inh)
O=C1C(Cl)=C(N2CCC(C(=O)O)CC2)C(=O)c2ccccc21	none (no result: Pf gametocyte, PKD1 inh, DTT redox prof, HMGR II inh)
COc1ccc(NC(=O)CN(c2ccccc2F)S(=O)(=O)c2ccc(C)cc2)c(OC)c1	none (no result: Rad51 HR inh, m-calpain inh, PKD1 inh, DTT redox prof, HMGR II inh)
CCOC(=O)Cc1csc(NC(=O)COc2ccccc2)n1	none (no result: Rad51 HR inh)
Cc1c(NC(=S)N/C(=N/S(=O)(=O)c2ccc(Cl)cc2)c2ccccc2)c(=O)n(-c2ccccc2)n1C	none (no result: PKD1 inh, DTT redox prof, HMGR II inh)
N#Cc1c(Cl)nc2c(c1C#N)CCCC2	none (no result: PKD1 inh, DTT redox prof, HMGR II inh)
Cc1occc1C(=O)NC(C)CCc1ccccc1 (stereo unspecified)	PKD1 inh 119 (no result: Pf gametocyte) | FP interf 140K inactive
Cc1ccnc(NC(=O)Nc2ccc(Br)cc2Cl)c1	none
CC(OC(=O)c1ccc(NS(=O)(=O)c2cccs2)cc1)C(=O)N(C)C1CCCCC1 (stereo unspecified)	PKD1 inh 51 | FP interf 140K inactive
COC(=O)c1cnc(Oc2ccc(NC(=O)NC(=O)c3ccccc3Cl)cc2)cc1C(F)(F)F	none (no result: PKD1 inh, DTT redox prof, HMGR II inh)
Cc1nn(C)c(C)c1N1C(=O)c2cccc3c(Br)ccc(c23)C1=O	none (no result: Pf gametocyte)
COc1ccc(S(=O)(=O)N2CCC(n3cnc4cc(C(F)(F)F)ccc43)CC2)cc1	PKD1 inh 74 (no result: Pf gametocyte) | FP interf 140K inactive
CCCCn1c(NC(=O)c2ccccc2Cl)c(C#N)c2nc3ccccc3nc21	DTT redox prof 311 | Redox H2O2 DR inactive
Cc1cc2nc3c(=O)n(C4CCCCC4)c(=O)[nH]c3nc2cc1N	PKD1 inh 57 | FP interf 140K inactive
COc1ccc2[nH]cc(CCNS(=O)(=O)c3ccc(C)cc3)c2c1	none (no result: Rad51 HR inh, PKD1 inh, DTT redox prof, HMGR II inh)
COc1cccc(NC(=O)C(OC(=O)c2ccc([N+](=O)[O-])o2)c2ccccc2)c1 (stereo unspecified)	DTT redox prof 92 | Redox H2O2 DR inactive
CCCc1nc2c(=O)n(C)c(=O)nc-2n(C)n1	DTT redox prof 128 (no result: Pf gametocyte, Rad51 HR inh) | Redox H2O2 DR 1.5
